Measured values from different studies.
OPRD1: Delta-type opioid receptor (OPRD1, Homo sapiens, UniProt P41143)
gag-pol reverse transcriptase: Gag-Pol polyprotein, reverse transcriptase (gag-pol, Human immunodeficiency virus 1, UniProt P03366)
ADRA2A: Alpha-2A adrenergic receptor (ADRA2A, Homo sapiens, UniProt P08913)
OGT: UDP-N-acetylglucosamine--peptide N-acetylglucosaminyltransferase 110 kDa subunit (OGT, Homo sapiens, UniProt O15294)

| SMILES | target | read-out | mode | technique | setting | IC50 |
| --- | --- | --- | --- | --- | --- | --- |
| CC(C)Cc1ccc([C@H](C)C(=O)O)cc1 | Histone acetyltransferase p300 (EP300, Homo sapiens, UniProt Q09472) | enzyme activity | inhibitor | mobility shift |  | ~6000 µM |
| CCCC[C@H](CNCc1ccccc1)N1CCN(CC(C)C)[C@H](Cc2ccc(O)cc2)C1 | OPRD1 | cell-free assay |  |  |  | > 10 µM |
| Cc1cc(/C=C/C#N)cc(C)c1Nc1ccnc(Nc2ccc(C#N)cc2)n1 | gag-pol reverse transcriptase | enzyme activity | inhibitor |  |  | 0.0214 µM |
| CC(CCc1ccccc1)NC(C)C(O)c1ccc(O)cc1 (centres unmarked) | ADRA2A | calcium signal | antagonist |  |  | 18.6 µM |
| Cc1cn([C@H]2CC[C@@H](OC(C(=O)O)C(=O)O)C2)c(=O)[nH]c1=O | gag-pol reverse transcriptase | enzyme activity | inhibitor | radiometric |  | > 640 µM |
| CCC[C@H](CN[C@H](CNC)Cc1ccc(O)cc1)NCC1CCC(C)CC1 (some centres unmarked) | OPRD1 | cell-free assay |  |  |  | > 10 µM |
| COc1ncccc1-c1cnn2ccc(N3CCN(C(=O)OC(C)C)CC3)nc12 | ADRA2A | cell-free assay |  |  |  | > 30 µM |
| CNC[C@@H](Cc1ccc(O)cc1)N1CCN(CCC2CC3CCC2C3)CC1 (some centres unmarked) | OPRD1 | cell-free assay |  |  |  | > 10 µM |
| CC(C)c1ccc(O)c(=O)c(O)c1 | gag-pol reverse transcriptase | enzyme activity | inhibitor | FRET |  | 0.308 µM |
| CC[C@H](C)[C@H](NC(=O)[C@H](CO)NC(=O)[C@H](Cc1ccc(O)cc1)NC(=O)[C@H](CCCCN)NC(=O)[C@@H]1CCCN1C(=O)[C@H](CCSC)NC(=O)[C@H](Cc1ccccc1)NC(=O)[C@H](CCSC)NC(=O)[C@@H](NC(=O)[C@@H]1CCCN1C(=O)[C@H](Cc1ccccc1)NC(=O)[C@H](CC(=O)O)NC(=O)CNC(=O)[C@H](CCCCN)NC(=O)[C@@H](N)CCCCN)C(C)C)C(=O)N[C@H](C(=O)N[C@@H](Cc1ccccc1)C(=O)O)[C@@H](C)CC | OGT | enzyme activity | inhibitor | fluorescence |  | 5.3 µM |
| CNC[C@H](Cc1ccc(O)cc1)N1CCN(CCc2cccc(C)c2)[C@@H](C(C)C)C1 | OPRD1 | cell-free assay |  |  |  | > 10 µM |
| Cc1c(O)c(O)cc2c1CC=C1[C@@]2(C)CC[C@@]2(C)[C@@H]3C[C@](C)(C(=O)O)CC[C@]3(C)CC[C@]12C | Androgen receptor (AR, Homo sapiens, UniProt P10275) | ligand displacement in cells |  | radioligand |  | 0.057 µM |
| CC(C)[C@@H]1CN([C@@H](CNCc2ccccc2)C(C)C)CCN1CCc1ccccc1 | OPRD1 | cell-free assay |  |  |  | > 10 µM |
| CCCCCCCCC[C@@H]1CC(=O)NCC(=O)N[C@H](Cc2ccc(O)cc2)C(=O)NCC(=O)N[C@@H](Cc2ccccc2)C(=O)O1 | OPRD1 | ligand displacement |  | radioligand |  | 38 µM |
| CN1CCC(=C2c3ccccc3CCc3sccc32)CC1 | ADRA2A | calcium signal | antagonist |  |  | 7.25 µM |
| C[C@@H](NC(=O)[C@@H](N)Cc1ccc(O)cc1)C(=O)NCC(=O)N[C@H](CC(=O)NNC(=O)C[C@H](Cc1ccccc1)NC(=O)CNC(=O)[C@@H](C)NC(=O)[C@@H](N)Cc1ccc(O)cc1)Cc1ccccc1 | OPRD1 | ligand displacement |  | radioligand |  | 0.00145 µM |
| CC[C@H](C)[C@H](NC(=O)[C@H](CO)NC(=O)[C@H](Cc1ccc(O)cc1)NC(=O)[C@H](CCCCN)NC(=O)[C@@H]1CCCN1C(=O)[C@H](CCSC)NC(=O)[C@H](Cc1ccccc1)NC(=O)[C@H](CCSC)NC(=O)[C@@H](NC(=O)[C@@H]1CCCN1C(=O)[C@H](Cc1ccccc1)NC(=O)[C@H](CC(=O)O)NC(=O)CN)C(C)C)C(=O)N[C@H](C(=O)N[C@@H](Cc1ccccc1)C(=O)N[C@@H](CCCCN)C(=O)N[C@@H](CCCCN)C(=O)O)[C@@H](C)CC | OGT | enzyme activity | inhibitor | fluorescence |  | 16 µM |
| CC(C)[C@H](CNCc1ccccc1)N1CCN(CCC2CC3CCC2C3)[C@@H](Cc2ccccc2)C1 (some centres unmarked) | OPRD1 | cell-free assay |  |  |  | > 10 µM |
| CCN(CC)C(=O)C1CN2CCc3cc(OC)c(OC)cc3C2CC1OC(C)=O (centres unmarked) | ADRA2A | calcium signal | antagonist |  |  | 0.45 µM |
| CCOC(=O)c1cncn1C(C)c1ccc(C2(C(F)(F)F)N=N2)cc1 (centres unmarked) | 5-hydroxytryptamine receptor 3A (HTR3A, Homo sapiens, UniProt P46098) | ion current |  | two-electrode voltage clamp | oocytes | 9 µM |
